From ChEMBL document CHEMBL1132192, “Design, synthesis, and evaluation of conformationally constrained tongs, new inhibitors of HIV-1 protease dimerization” (J Med Chem, 1999)
Numbered stars: 1 amine (or outer) side, 2 acyl side, 3 side chain; on linkers, the order of the positions; unused ones are H or OH. Bridge positions count the residues as written; N and C are the ends. Square brackets hold non-standard residues; d marks the D form. Peptide text beside a SMILES is read from it. I, II: the chains in the order shown. * marks the point of attachment. ξ: configuration not given here. Naphthalene(2,7-(OC3H6CO)2) = O=C(CCCOc1ccc2ccc(OCCCC(=O)[*:2])cc2c1)[*:1]; X1 = COC(=O)CCCOc1ccc2ccc(OCCCC(=O)*)cc2c1; Thr(3ξ) = CC(O)[C@H](N)C(=O)O

How the values were obtained:
[1] = target: T1, Human immunodeficiency virus type 1 protease (Human immunodeficiency virus 1, UniProt Q72874); assay: Inhibition of plasmid pET9c-PR expressing HIV-1 protease (No inhibition)
[2] = target: T1, Human immunodeficiency virus type 1 protease; assay: The compound was tested for HIV-1 protease inhibitory activity against plasmid pET9c-PR expressing HIV-1 protease.
[3] = target: Human immunodeficiency virus type 1 protease (Human immunodeficiency virus 1) (UniProt Q72874); assay: The compound was tested for HIV-1 protease inhibitory activity against plasmid pET9c-PR expressing HIV-1 protease. activity is expressed as Kid value.
Procedure, shortened: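 Dissociative (antidimer) inhibition was analysed by the Zhang kinetic method. Fluorogenic substrate was held at 5.2 μM ([S]0 ≪ Km, Km = 103 μM), with at least five HIV-1 protease (pET9c-PR) levels (2.37–11.8 nM) at several inhibitor concentrations. Runs were at pH 4.7 acetate buffer, 30 °C, fluorescence 340/490 nm. Kid was taken from regression fits of [E]0/√vi versus √vi.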

[4] = target: Human immunodeficiency virus type 1 protease (Human immunodeficiency virus 1) (UniProt Q72874); assay: The compound was tested for HIV-1 protease inhibitory activity against plasmid pET9c-PR expressing HIV-1 protease at 7 uM
Procedure, shortened: (§1)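 Recombinant HIV-1 protease (expressed from pET9c-PR), 7.5 nM final, prediluted in buffer with 1 mg/mL BSA. Inhibitor was mixed with fluorogenic substrate (5.2 μM final) and the reaction started with enzyme. Fluorescence rise at 490 nm (excitation 340 nm) was followed for 5 min at 30 °C.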

[5] = target: Human immunodeficiency virus type 1 protease (Human immunodeficiency virus 1) (UniProt Q72874); assay: The compound was tested for HIV-1 protease inhibitory activity against plasmid pET9c-PR expressing HIV-1 protease at 6.7 uM; procedure, shortened: as §1
[6] = target: Human immunodeficiency virus type 1 protease (Human immunodeficiency virus 1) (UniProt Q72874); assay: The compound was tested for HIV-1 protease inhibitory activity against plasmid pET9c-PR expressing HIV-1 protease at 4.5 uM; procedure, shortened: as §1

SMILES	IC50 [1]	IC50 [2]	further results
CC[C@H](C)[C@H](NC(=O)[C@H](CCC(N)=O)NC(=O)CCCOc1ccc2ccc(OCCCC(=O)N[C@@H](CCC(N)=O)C(=O)N[C@H](C(=O)N[C@H](C(=O)N[C@@H](CC(C)C)C(=O)OC)C(C)O)[C@@H](C)CC)cc2c1)C(=O)N[C@H](C(=O)N[C@@H](CC(C)C)C(=O)OC)C(C)O (stereo partly drawn) (I: QI[Thr(3ξ)]L-OMe / II: QI[Thr(3ξ)]L-OMe; linker I:N-II:N via Naphthalene(2,7-(OC3H6CO)2))	Not Active		
CC[C@@H](C)[C@H](NC(=O)[C@H](CCC(N)=O)NC(=O)CCCOc1ccc2ccc(OCCCC(=O)N[C@@H](CCC(N)=O)C(=O)N[C@H](C(=O)OC)[C@H](C)CC)cc2c1)C(=O)OC	Not Active		
COC(=O)[C@@H](NC(=O)[C@H](CC(C)C)NC(=O)[C@@H](NC(=O)CCCOc1ccc2ccc(OCCCC(=O)N[C@H](C(=O)N[C@@H](CC(C)C)C(=O)N[C@H](C(=O)OC)C(C)C)C(C)C)cc2c1)C(C)C)C(C)C		2 µM	Kid [3]: 0.56 µM
CC[C@@H](C)[C@H](NC(=O)[C@@H](NC(=O)CCCOc1cccc(OCCCC(=O)N[C@H](C(=O)N[C@H](C(=O)N[C@H](C(=O)OC)C(C)C)[C@H](C)CC)C(C)O)n1)C(C)O)C(=O)N[C@H](C(=O)OC)C(C)C (stereo not given in full)		4.2 µM	Kid [3]: 1.4 µM
CC[C@@H](C)[C@H](NC(=O)[C@H](CCC(N)=O)NC(=O)CCCOc1cccc(OCCCC(=O)N[C@@H](CCC(N)=O)C(=O)N[C@H](C(=O)OC)[C@H](C)CC)c1)C(=O)OC	Not Active		
COC(=O)[C@H](Cc1ccc(O)cc1)NC(=O)[C@H](CC(C)C)NC(=O)[C@@H](NC(=O)CCCOc1ccc2ccc(OCCCC(=O)N[C@H](C(=O)N[C@@H](CC(C)C)C(=O)N[C@@H](Cc3ccc(O)cc3)C(=O)OC)C(C)O)cc2c1)C(C)O (stereo not given in full)	Not Active		
COC(=O)CCCOc1ccc2ccc(OCCCC(=O)N[C@H](C(=O)N[C@@H](CC(C)C)C(=O)N[C@H](C(=O)OC)C(C)C)C(C)C)cc2c1	Not Active		
CC[C@H](C)[C@H](NC(=O)[C@H](CCC(N)=O)NC(=O)CCCOc1cccc(OCCCC(=O)N[C@@H](CCC(N)=O)C(=O)N[C@H](C(=O)N[C@H](C(=O)N[C@@H](CC(C)C)C(=O)OC)C(C)O)[C@@H](C)CC)n1)C(=O)N[C@H](C(=O)N[C@@H](CC(C)C)C(=O)OC)C(C)O (stereo not given in full)	Not Active		
COC(=O)CCCOc1ccc2ccc(OCCCC(=O)N[C@H](C(=O)N[C@@H](CC(C)C)C(=O)N[C@@H](Cc3ccc(O)cc3)C(=O)OC)C(C)O)cc2c1 (stereo not given in full)	Not Active		
CC(C)C[C@H](NC(=O)[C@@H](NC(=O)CCCOc1cccc(OCCCC(=O)N[C@H](C(=O)N[C@@H](CC(C)C)C(=O)N[C@H](C(=O)O)C(C)C)C(C)O)c1)C(C)O)C(=O)N[C@H](C(=O)O)C(C)C (stereo not given in full)	Not Active		
CC(C)C[C@H](NC(=O)[C@@H](NC(=O)CCCOc1cccc(OCCCC(=O)N[C@H](C(=O)N[C@@H](CC(C)C)C(=O)N[C@H](C(=O)O)C(C)C)C(C)O)n1)C(C)O)C(=O)N[C@H](C(=O)O)C(C)C (stereo not given in full)		34 µM	
CC[C@H](C)[C@H](NC(=O)[C@H](CCC(N)=O)NC(=O)CCCOc1ccc2ccc(OCCCC(=O)OC)cc2c1)C(=O)N[C@H](C(=O)N[C@@H](CC(C)C)C(=O)OC)C(C)O (stereo partly drawn) (X1-QI[Thr(3ξ)]L-OMe)	Not Active		
COC(=O)CCCOc1ccc2ccc(OCCCC(=O)N[C@H](C(=O)N[C@@H](CC(C)C)C(=O)N[C@@H](CC(N)=O)C(=O)N[C@@H](Cc3ccccc3)C(=O)OC)C(C)O)cc2c1 (stereo not given in full) (X1-[Thr(3ξ)]LNF-OMe)			inhibition [4]: 30%
COC(=O)[C@@H](NC(=O)[C@H](CC(C)C)NC(=O)[C@@H](NC(=O)CCCOc1ccc2ccc(OCCCC(=O)N[C@H](C(=O)N[C@@H](CC(C)C)C(=O)N[C@H](C(=O)OC)C(C)C)C(C)O)cc2c1)C(C)O)C(C)C (stereo not given in full)	Not Active		
COC(=O)[C@@H](NC(=O)[C@@H](NC(=O)[C@H](CC(C)C)NC(=O)[C@@H](NC(=O)CCCOc1ccc2ccc(OCCCC(=O)N[C@H](C(=O)N[C@@H](CC(C)C)C(=O)N[C@H](C(=O)N[C@H](C(=O)OC)C(C)C)C(C)C)[C@@H](C)O)cc2c1)[C@@H](C)O)C(C)C)C(C)C (I: TLVV-OMe / II: TLVV-OMe; linker I:N-II:N via Naphthalene(2,7-(OC3H6CO)2))	Not Active		
COC(=O)[C@@H](NC(=O)[C@H](CC(C)C)NC(=O)[C@@H](NC(=O)CCCOc1cccc(OCCCC(=O)N[C@H](C(=O)N[C@@H](CC(C)C)C(=O)N[C@H](C(=O)OC)C(C)C)C(C)C)c1)C(C)C)C(C)C	Not Active		
COC(=O)[C@@H](NC(=O)[C@@H](NC(=O)CCCOc1cccc(OCCCC(=O)N[C@H](C(=O)N[C@H](C(=O)OC)C(C)C)C(C)O)n1)C(C)O)C(C)C (stereo not given in full)	Not Active		
CC(C)C[C@H](NC(=O)[C@@H](NC(=O)CCCOc1ccc2ccc(OCCCC(=O)N[C@H](C(=O)N[C@@H](CC(C)C)C(=O)N[C@H](C(=O)OCc3ccccc3)C(C)C)C(C)O)cc2c1)C(C)O)C(=O)N[C@H](C(=O)OCc1ccccc1)C(C)C (stereo not given in full)	Not Active		
COC(=O)[C@H](Cc1ccccc1)NC(=O)[C@H](CC(N)=O)NC(=O)[C@H](CC(C)C)NC(=O)[C@@H](NC(=O)CCCOc1ccc2ccc(OCCCC(=O)N[C@H](C(=O)N[C@@H](CC(C)C)C(=O)N[C@@H](CC(N)=O)C(=O)N[C@@H](Cc3ccccc3)C(=O)OC)C(C)O)cc2c1)C(C)O (stereo not given in full) (I: [Thr(3ξ)]LNF-OMe / II: [Thr(3ξ)]LNF-OMe; linker I:N-II:N via Naphthalene(2,7-(OC3H6CO)2))		4.4 µM	Kid [3]: 1 µM
COC(=O)[C@@H](NC(=O)[C@H](CC(C)C)NC(=O)[C@@H](NC(=O)CCCOc1cccc(OCCCC(=O)N[C@H](C(=O)N[C@@H](CC(C)C)C(=O)N[C@H](C(=O)OC)C(C)C)C(C)O)n1)C(C)O)C(C)C (stereo not given in full)			inhibition [5]: 30%
COC(=O)[C@@H](NC(=O)[C@H](CC(C)C)NC(=O)[C@@H](NC(=O)CCCOc1cccc(OCCCC(=O)N[C@H](C(=O)N[C@@H](CC(C)C)C(=O)N[C@H](C(=O)OC)C(C)C)C(C)C)n1)C(C)C)C(C)C		3 µM	
COC(=O)CCCOc1ccc2ccc(OCCCC(=O)N[C@H](C(=O)N[C@@H](CC(C)C)C(=O)N[C@H](C(=O)N[C@H](C(=O)OC)C(C)C)C(C)C)C(C)O)cc2c1 (stereo not given in full) (X1-[Thr(3ξ)]LVV-OMe)		10 µM	
COC(=O)[C@H](Cc1ccccc1)NC(=O)[C@H](CC(N)=O)NC(=O)[C@H](CC(C)C)NC(=O)[C@@H](NC(=O)CCCOc1cccc(OCCCC(=O)N[C@H](C(=O)N[C@@H](CC(C)C)C(=O)N[C@@H](CC(N)=O)C(=O)N[C@@H](Cc2ccccc2)C(=O)OC)C(C)O)n1)C(C)O (stereo not given in full)		10 µM	
COC(=O)CCCOc1ccc2ccc(OCCCC(=O)N[C@H](C(=O)N[C@@H](CC(C)C)C(=O)N[C@H](C(=O)OC)C(C)C)C(C)O)cc2c1 (stereo not given in full)			inhibition [6]: 30%
COC(=O)[C@H](CC(C)C)NC(=O)[C@H](CC(C)C)NC(=O)CNC(=O)CCCOc1cccc(OCCCC(=O)NCC(=O)N[C@@H](CC(C)C)C(=O)N[C@@H](CC(C)C)C(=O)OC)n1		16 µM	Kid [3]: 4.5 µM
CC(C)C[C@H](NC(=O)[C@@H](NC(=O)CCCOc1ccc2ccc(OCCCC(=O)N[C@H](C(=O)N[C@@H](CC(C)C)C(=O)N[C@H](C(=O)O)C(C)C)C(C)O)cc2c1)C(C)O)C(=O)N[C@H](C(=O)O)C(C)C (stereo not given in full)		10 µM	
